Data as given in ChEMBL document CHEMBL3414546, “Design, synthesis and structure-activity relationship of oxazolidinone derivatives containing novel S4 ligand as FXa inhibitors” (Eur J Med Chem, 2015).
Values after ≈ are worked out from the molar mass of the structure shown.

Experiments:
Coagulation factor X [1] = target: T1, Coagulation factor X (Homo sapiens, UniProt P00742); test: Inhibition of F10a in human plasma assessed as doubling of prothombin time
Summary of the method: (§1)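 Citrated (3.8% sodium citrate) blood from healthy human volunteers or rabbit was spun at 2000 g for 10 min. The DMSO stock was diluted in plasma, 5–7 inhibitor concentrations were tested, and prothrombin time was read with Thromborel-S on an automated temperature-controlled coagulometer in duplicate. PTCT2 (the concentration doubling clotting time) came from regression of the concentration-response curve.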

Coagulation factor X [2] = target: T1, Coagulation factor X; test: Inhibition of human F10a using S-2765 as substrate at 0.1 uM after 45 mins by spectra max analysis relative to control
Summary of the method: (§2)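 Purified human FXa (10 ng) was used with chromogenic substrate S-2765 at 500 µM in 50 mM Tris-HCl pH 7.5, […], 1 mM CaCl2 and 2.5% DMSO (final). Compound was incubated for 45 min at 37 °C, and absorbance was read at 405 nm. Percent inhibition came from reaction velocity versus DMSO control. IC50 was taken from a plot of inhibition against concentration.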

Coagulation factor X [3] = target: T1, Coagulation factor X; test: Inhibition of F10a in human plasma assessed as doubling of activated partial thromboplastin time
Summary of the method: (§3)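 Plasma came from human volunteer or rabbit blood anticoagulated with 3.8% sodium citrate and centrifuged at 2000 g for 10 min. The DMSO stock was serially diluted in plasma. Clotting time was measured on control plasma and on plasma with five to seven inhibitor concentrations. The concentration doubling clotting time was estimated from the concentration-response curve.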

Coagulation factor X [4] = target: T2, Coagulation factor X (Oryctolagus cuniculus, UniProt O19045); test: Inhibition of F10a in rabbit plasma assessed as doubling of prothombin time; summary of the method: as §1
T2 sequence (O19045 whole entry): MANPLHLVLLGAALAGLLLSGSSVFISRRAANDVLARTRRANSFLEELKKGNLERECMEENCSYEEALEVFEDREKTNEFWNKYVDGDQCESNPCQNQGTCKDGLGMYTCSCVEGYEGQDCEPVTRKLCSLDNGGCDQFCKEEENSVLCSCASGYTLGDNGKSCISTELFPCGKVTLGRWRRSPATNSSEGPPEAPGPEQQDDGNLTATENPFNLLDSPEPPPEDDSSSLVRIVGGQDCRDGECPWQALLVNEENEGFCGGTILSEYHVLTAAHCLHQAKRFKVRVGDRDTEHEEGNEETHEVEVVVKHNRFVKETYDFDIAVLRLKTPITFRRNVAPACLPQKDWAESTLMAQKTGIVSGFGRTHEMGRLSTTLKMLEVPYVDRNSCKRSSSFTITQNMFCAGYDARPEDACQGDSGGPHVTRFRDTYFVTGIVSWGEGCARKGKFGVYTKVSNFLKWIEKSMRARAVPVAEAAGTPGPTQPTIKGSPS

Coagulation factor X [5] = target: T2, Coagulation factor X; test: Inhibition of F10a in rabbit plasma assessed as doubling of activated partial thromboplastin time; summary of the method: as §3
[6] = Solubility of the compound by Chinese pharmacopoeia 2010 edition of the second collection method; format: physicochemical
Coagulation factor X [7] = target: T1, Coagulation factor X; test: Inhibition of human F10a using S-2765 as substrate after 45 mins by spectra max analysis; summary of the method: as §2

T1 sequence (P00742 41-179 limits assumed): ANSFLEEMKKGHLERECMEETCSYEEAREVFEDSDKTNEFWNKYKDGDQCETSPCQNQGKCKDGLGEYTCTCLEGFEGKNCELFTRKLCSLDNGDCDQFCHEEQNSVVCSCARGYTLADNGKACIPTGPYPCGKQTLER
T1 sequence (P00742 235-488 limits assumed): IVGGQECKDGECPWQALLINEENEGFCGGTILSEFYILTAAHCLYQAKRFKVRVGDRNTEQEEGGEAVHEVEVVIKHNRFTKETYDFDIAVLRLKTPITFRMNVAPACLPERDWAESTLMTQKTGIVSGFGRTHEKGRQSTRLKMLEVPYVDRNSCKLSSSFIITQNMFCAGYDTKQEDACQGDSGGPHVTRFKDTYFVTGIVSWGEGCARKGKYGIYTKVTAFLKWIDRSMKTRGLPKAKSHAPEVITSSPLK

Row | SMILES | IC50 (Coagulation factor X [1]) | inhibition (Coagulation factor X [2]) | IC50 (Coagulation factor X [3]) | IC50 (Coagulation factor X [4]) | IC50 (Coagulation factor X [5]) | solubility [6] | IC50 (Coagulation factor X [7])
1 | CN(C)Cc1cccn1-c1cc(F)c(N2C[C@H](CNC(=O)c3ccc(Cl)s3)OC2=O)c(F)c1 | 1.83 µM | 88% | 2.31 µM | 1.98 µM | 2.56 µM | – | –
2 | CN1CCN(Cc2cc3ccccc3n2-c2ccc(N3C[C@H](CNC(=O)c4ccc(Cl)s4)OC3=O)cc2)CC1 | 11.3 µM | 45% | – | 13.3 µM | – | – | –
3 | CN1CCN(Cc2cccn2-c2ccc(N3C[C@H](CNC(=O)c4ccc(Cl)s4)OC3=O)cc2)CC1 | 3.8 µM | 71% | 4.01 µM | 3.9 µM | 4.14 µM | – | –
4 | O=C(NC[C@H]1CN(c2ccc(-n3cccc3CN3CCC3)cc2)C(=O)O1)c1ccc(Cl)s1 | 0.7 µM | 92% | 1.31 µM | 0.81 µM | 1.52 µM | – | –
5 | O=C(NC[C@H]1CN(c2ccc(-n3c(CN4CCOCC4)cc4ccccc43)cc2)C(=O)O1)c1ccc(Cl)s1 | 10.1 µM | 58% | 11.2 µM | 11.1 µM | – | 0.0258 mg/mL (≈ 46.8 µM) | –
6 | O=C(NC[C@H]1CN(c2cc(F)c(-n3cccc3CN3CCCC3)c(F)c2)C(=O)O1)c1ccc(Cl)s1 | 2.79 µM | 73% | 3.06 µM | 2.98 µM | 3.67 µM | 0.0204 mg/mL (≈ 39.2 µM) | –
7 | CN(C)Cc1cccn1-c1ccc(N2C[C@H](CNC(=O)c3ccc(Cl)s3)OC2=O)cc1 | 0.61 µM | 98% | 1.2 µM | 0.78 µM | 1.39 µM | – | 0.00724 µM
8 | CN(C)Cc1cc2ccccc2n1-c1ccc(N2C[C@H](CNC(=O)c3ccc(Cl)s3)OC2=O)cc1 | 5.78 µM | 69% | 6.02 µM | 5.92 µM | 6.23 µM | – | –
9 | O=C(NC[C@H]1CN(c2ccc(N3CCOCC3=O)cc2)C(=O)O1)c1ccc(Cl)s1 [RIVAROXABAN] | – | 100% | – | 0.51 µM | 0.86 µM | – | –
10 | CC1CCN(Cc2cccn2-c2ccc(N3C[C@H](CNC(=O)c4ccc(Cl)s4)OC3=O)cc2)CC1 | 3.22 µM | 70% | 3.53 µM | 3.45 µM | 3.78 µM | – | –
11 | O=C(NC[C@H]1CN(c2ccc(-n3cccc3CN3CCCCC3)cc2)C(=O)O1)c1ccc(Cl)s1 | 2.62 µM | 82% | 2.85 µM | 2.89 µM | 3.23 µM | – | –
12 | O=C(NC[C@H]1CN(c2ccc(-n3cccc3CN3CCCC3)cc2)C(=O)O1)c1ccc(Cl)s1 | 1.42 µM | 89% | 1.71 µM | 1.58 µM | 1.98 µM | – | –
13 | CN(C)Cc1cccn1-c1ccc(N2C[C@H](CNC(=O)c3ccc(Cl)s3)OC2=O)cc1F | 0.65 µM | 90% | 1.33 µM | 0.91 µM | 1.58 µM | 0.0102 mg/mL (≈ 21.4 µM) | 0.00658 µM
14 | CC1CCN(Cc2cc3ccccc3n2-c2ccc(N3C[C@H](CNC(=O)c4ccc(Cl)s4)OC3=O)cc2)CC1 | 10.5 µM | 56% | 11.9 µM | 12.1 µM | 13.1 µM | – | –
15 | CCN(CC)Cc1cc2ccccc2n1-c1ccc(N2C[C@H](CNC(=O)c3ccc(Cl)s3)OC2=O)cc1 | 5.32 µM | 61% | 5.45 µM | 6.02 µM | 6.11 µM | – | –
16 | CCN(CC)Cc1cccn1-c1ccc(N2C[C@H](CNC(=O)c3ccc(Cl)s3)OC2=O)cc1 | 0.15 µM | 100% | 0.3 µM | 0.46 µM | 0.75 µM | 0.0069 mg/mL (≈ 14.2 µM) | 0.00201 µM
17 | O=C(NC[C@H]1CN(c2ccc(-n3c(CN4CCCCC4)cc4ccccc43)cc2)C(=O)O1)c1ccc(Cl)s1 | 11 µM | 52% | – | 11.5 µM | – | – | –
18 | CCN(CC)Cc1csc(-c2ccc(N3C[C@H](CNC(=O)c4ccc(Cl)s4)OC3=O)cc2)n1 | 0.51 µM | 100% | 0.82 µM | 0.72 µM | 1.03 µM | – | 0.00946 µM

The remaining lines, values ahead:

Row | IC50 (Coagulation factor X [1]) | inhibition (Coagulation factor X [2]) | IC50 (Coagulation factor X [3]) | IC50 (Coagulation factor X [4]) | IC50 (Coagulation factor X [5]) | solubility [6] | IC50 (Coagulation factor X [7]) | SMILES
19 | 3.85 µM | 56% | 4.12 µM | 4.23 µM | 5.12 µM | 0.0332 mg/mL (≈ 62.4 µM) | – | CN1CCN(Cc2csc(-c3ccc(N4C[C@H](CNC(=O)c5ccc(Cl)s5)OC4=O)cc3)n2)CC1
20 | 2.72 µM | 72% | 2.95 µM | 3.12 µM | 3.46 µM | – | – | O=C(NC[C@H]1CN(c2ccc(-c3nc(CN4CCCCC4)cs3)cc2)C(=O)O1)c1ccc(Cl)s1
21 | 0.65 µM | 93% | 0.79 µM | 0.89 µM | 1.16 µM | – | – | CCNCc1csc(-c2ccc(N3C[C@H](CNC(=O)c4ccc(Cl)s4)OC3=O)cc2)n1
22 | 2.93 µM | 76% | 3.31 µM | 3.19 µM | 3.52 µM | – | – | O=C(NC[C@H]1CN(c2ccc(-n3cccc3CN3CCOCC3)cc2)C(=O)O1)c1ccc(Cl)s1
23 | 3.6 µM | 62% | 3.81 µM | 4.06 µM | 4.79 µM | – | – | O=C(NC[C@H]1CN(c2ccc(-c3nc(CN4CCOCC4)cs3)cc2)C(=O)O1)c1ccc(Cl)s1
24 | 0.87 µM | 91% | 0.98 µM | 0.92 µM | 1.24 µM | – | – | CN(C)Cc1csc(-c2ccc(N3C[C@H](CNC(=O)c4ccc(Cl)s4)OC3=O)cc2)n1
25 | 1.65 µM | 89% | 1.87 µM | 1.66 µM | 1.91 µM | – | – | CNCc1csc(-c2ccc(N3C[C@H](CNC(=O)c4ccc(Cl)s4)OC3=O)cc2)n1
26 | 2.42 µM | 79% | 2.71 µM | 2.78 µM | 3.04 µM | – | – | O=C(NC[C@H]1CN(c2ccc(-c3nc(CN4CCCC4)cs3)cc2)C(=O)O1)c1ccc(Cl)s1
27 | 3.03 µM | 68% | 3.39 µM | 3.78 µM | 4.02 µM | – | – | CC1CCN(Cc2csc(-c3ccc(N4C[C@H](CNC(=O)c5ccc(Cl)s5)OC4=O)cc3)n2)CC1
